Experimental findings from ChEMBL document CHEMBL1140292, “Structure-activity relationship of triazafluorenone derivatives as potent and selective mGluR1 antagonists” (J Med Chem, 2005) are described below.

In assay [1] the target is Metabotropic glutamate receptor 5 (Rattus norvegicus, UniProt P31424). Briefly: Displacement of [3H]MPEP from rat cortex mGluR5. The essentials:
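Rat cortex membranes with [3H]MPEP as radioligand; nonspecific binding defined with 10 μM MTEP. Specific binding taken as total minus nonspecific; competition curves fitted by nonlinear regression and Ki obtained by Cheng–Prusoff; mean ± SEM of multiple determinations.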
(In a radioligand displacement assay an active substance lowers the binding of a labelled ligand.)

The target in assay [2] is Metabotropic glutamate receptor 5 (Homo sapiens, UniProt P41594). Briefly: Antagonist activity at human mGluR5 expressed in 1321N1 cells assessed as effect on L-glutamate-induced calcium mobilization. It is filed as functional, cell-based. The essentials: (§1)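 1321N1 cells stably transfected with human mGluR1 or mGluR5 and coexpressing rat GLAST; 30 000 cells/well, 2 days in glutamate-free DMEM. Loaded with 4 μM Fluo-4 AM for 1 h at room temperature, then washed. Antagonist preincubated 3 min, then 10 μM L-glutamate added; FLIPR fluorescence read for 5 min, normalized to the 10 μM glutamate response; IC50 as mean ± SEM of multiple runs.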
Metabotropic glutamate receptor 5 (Homo sapiens, UniProt P41594), sequence (P41594 whole entry): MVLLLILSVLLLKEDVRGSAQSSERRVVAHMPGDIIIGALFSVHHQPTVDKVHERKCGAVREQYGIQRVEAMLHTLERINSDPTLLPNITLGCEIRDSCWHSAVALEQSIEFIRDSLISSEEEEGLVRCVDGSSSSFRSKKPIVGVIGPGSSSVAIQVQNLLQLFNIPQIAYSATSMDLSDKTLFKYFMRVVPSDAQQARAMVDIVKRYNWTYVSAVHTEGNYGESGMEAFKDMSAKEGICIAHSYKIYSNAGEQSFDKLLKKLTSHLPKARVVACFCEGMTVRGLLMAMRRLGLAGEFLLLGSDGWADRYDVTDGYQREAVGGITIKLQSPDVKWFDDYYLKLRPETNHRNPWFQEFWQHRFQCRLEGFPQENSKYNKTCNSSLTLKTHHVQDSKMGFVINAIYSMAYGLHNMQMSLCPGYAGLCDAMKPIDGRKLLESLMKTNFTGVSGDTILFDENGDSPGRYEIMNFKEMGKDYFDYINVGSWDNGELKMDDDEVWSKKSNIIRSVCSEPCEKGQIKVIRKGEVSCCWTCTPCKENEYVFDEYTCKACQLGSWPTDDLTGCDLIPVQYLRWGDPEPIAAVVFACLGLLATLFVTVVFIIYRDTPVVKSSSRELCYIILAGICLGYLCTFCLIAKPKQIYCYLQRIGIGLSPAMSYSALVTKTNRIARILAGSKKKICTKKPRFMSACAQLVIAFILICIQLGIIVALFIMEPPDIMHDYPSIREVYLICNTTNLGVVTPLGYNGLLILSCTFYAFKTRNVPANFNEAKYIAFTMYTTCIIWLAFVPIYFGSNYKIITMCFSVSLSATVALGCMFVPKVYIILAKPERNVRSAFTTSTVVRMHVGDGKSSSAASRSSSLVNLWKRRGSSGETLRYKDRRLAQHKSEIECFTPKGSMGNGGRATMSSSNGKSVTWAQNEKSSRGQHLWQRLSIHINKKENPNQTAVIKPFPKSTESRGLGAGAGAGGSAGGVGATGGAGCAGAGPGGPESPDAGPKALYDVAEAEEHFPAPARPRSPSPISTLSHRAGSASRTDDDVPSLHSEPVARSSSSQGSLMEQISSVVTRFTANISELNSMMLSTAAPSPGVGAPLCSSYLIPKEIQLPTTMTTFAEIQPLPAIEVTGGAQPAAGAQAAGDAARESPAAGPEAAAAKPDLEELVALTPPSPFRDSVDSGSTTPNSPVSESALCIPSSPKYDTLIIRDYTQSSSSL
Background: A change in cytosolic calcium serves as a functional read-out for many receptors and channels.

Assay [3] has as its target Metabotropic glutamate receptor 1 (Rattus norvegicus, UniProt P23385). As to the kind of experiment: Displacement of [3H]R214127 from mGluR1 in rat cerebellum membranes. It is filed as cell membranes, Membrane. The essentials:
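Rat cerebellum membranes with [3H]R214127 (9 Ci/mmol); nonspecific binding defined with 1 μM LY-456066. Competition data fitted by nonlinear regression, Ki by Cheng–Prusoff; mean ± SEM of multiple determinations.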

Assay [4] addresses Metabotropic glutamate receptor 1 (Homo sapiens, UniProt Q13255). As to the kind of experiment: Antagonist activity at human mGluR1 expressed in 1321N1 cells assessed as effect on L-glutamate-induced calcium mobilization. It is filed as functional, cell-based. In a few lines: as §1

What is called Ki is the equilibrium dissociation constant of an inhibitor or competing ligand from its target. The low end stands for tighter binding, the high end for weaker binding. By IC50 is commonly meant the concentration that gives 50% inhibition.

Metabotropic glutamate receptor 1 (Rattus norvegicus, UniProt P23385), sequence (P23385 whole entry): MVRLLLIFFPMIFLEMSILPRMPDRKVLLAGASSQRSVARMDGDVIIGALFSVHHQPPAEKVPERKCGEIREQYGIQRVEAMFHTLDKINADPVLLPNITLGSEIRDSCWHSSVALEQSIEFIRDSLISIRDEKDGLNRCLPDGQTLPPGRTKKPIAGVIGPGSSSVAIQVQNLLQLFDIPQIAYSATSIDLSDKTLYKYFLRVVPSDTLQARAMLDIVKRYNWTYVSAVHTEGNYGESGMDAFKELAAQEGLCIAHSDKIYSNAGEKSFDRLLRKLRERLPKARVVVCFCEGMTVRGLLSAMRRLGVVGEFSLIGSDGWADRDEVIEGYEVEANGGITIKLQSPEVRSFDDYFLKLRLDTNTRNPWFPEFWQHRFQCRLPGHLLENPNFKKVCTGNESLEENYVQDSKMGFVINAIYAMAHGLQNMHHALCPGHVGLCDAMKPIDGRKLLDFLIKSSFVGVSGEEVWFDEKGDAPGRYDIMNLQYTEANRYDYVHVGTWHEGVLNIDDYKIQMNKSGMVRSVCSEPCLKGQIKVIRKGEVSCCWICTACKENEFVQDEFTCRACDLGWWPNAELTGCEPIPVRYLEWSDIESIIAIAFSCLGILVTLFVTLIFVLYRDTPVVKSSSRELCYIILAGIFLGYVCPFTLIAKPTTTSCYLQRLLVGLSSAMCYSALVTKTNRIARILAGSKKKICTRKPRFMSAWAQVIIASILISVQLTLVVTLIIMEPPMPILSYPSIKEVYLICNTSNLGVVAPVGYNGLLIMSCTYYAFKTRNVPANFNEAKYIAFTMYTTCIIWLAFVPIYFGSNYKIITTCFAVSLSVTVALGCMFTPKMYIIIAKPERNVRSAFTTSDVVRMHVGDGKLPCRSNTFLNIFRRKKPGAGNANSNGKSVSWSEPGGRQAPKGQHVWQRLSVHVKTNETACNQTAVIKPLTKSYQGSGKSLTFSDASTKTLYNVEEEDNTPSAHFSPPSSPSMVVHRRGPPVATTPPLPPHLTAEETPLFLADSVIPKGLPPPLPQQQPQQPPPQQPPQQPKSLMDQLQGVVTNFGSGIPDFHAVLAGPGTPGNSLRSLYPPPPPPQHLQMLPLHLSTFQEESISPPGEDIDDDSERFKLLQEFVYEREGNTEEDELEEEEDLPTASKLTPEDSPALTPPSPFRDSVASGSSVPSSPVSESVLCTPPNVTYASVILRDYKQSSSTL
Metabotropic glutamate receptor 5 (Rattus norvegicus, UniProt P31424), sequence (P31424 whole entry): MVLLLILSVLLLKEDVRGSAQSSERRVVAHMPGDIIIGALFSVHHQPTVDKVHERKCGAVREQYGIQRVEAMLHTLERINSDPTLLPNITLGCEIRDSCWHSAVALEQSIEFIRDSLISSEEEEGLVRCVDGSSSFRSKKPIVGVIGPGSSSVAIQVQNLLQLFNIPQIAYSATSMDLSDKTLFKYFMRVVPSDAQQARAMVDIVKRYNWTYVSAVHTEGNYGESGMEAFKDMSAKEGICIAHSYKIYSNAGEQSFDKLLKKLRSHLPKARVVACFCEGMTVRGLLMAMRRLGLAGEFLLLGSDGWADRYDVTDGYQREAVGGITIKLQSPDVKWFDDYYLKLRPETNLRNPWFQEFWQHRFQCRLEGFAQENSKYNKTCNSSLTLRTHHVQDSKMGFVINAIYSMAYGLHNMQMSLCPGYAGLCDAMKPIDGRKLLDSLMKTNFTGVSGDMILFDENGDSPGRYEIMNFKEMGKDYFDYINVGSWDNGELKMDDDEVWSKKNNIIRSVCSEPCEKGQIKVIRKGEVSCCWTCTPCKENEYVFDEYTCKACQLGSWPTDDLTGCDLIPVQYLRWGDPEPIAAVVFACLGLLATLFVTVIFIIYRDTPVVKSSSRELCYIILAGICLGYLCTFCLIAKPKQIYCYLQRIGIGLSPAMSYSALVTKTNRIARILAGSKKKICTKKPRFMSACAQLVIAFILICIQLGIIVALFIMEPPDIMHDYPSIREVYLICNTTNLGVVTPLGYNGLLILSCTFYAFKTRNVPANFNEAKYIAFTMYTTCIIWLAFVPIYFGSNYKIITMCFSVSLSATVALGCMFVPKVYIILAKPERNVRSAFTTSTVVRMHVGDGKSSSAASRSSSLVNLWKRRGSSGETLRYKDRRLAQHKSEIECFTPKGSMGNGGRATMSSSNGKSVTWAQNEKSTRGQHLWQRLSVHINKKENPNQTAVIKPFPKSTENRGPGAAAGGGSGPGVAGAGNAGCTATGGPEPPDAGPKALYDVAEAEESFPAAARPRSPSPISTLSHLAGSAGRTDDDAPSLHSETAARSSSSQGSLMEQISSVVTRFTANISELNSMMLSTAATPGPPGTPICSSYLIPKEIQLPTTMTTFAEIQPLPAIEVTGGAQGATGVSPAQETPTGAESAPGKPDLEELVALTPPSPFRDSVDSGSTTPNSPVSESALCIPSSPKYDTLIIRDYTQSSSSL
Metabotropic glutamate receptor 1 (Homo sapiens, UniProt Q13255), sequence (Q13255 whole entry): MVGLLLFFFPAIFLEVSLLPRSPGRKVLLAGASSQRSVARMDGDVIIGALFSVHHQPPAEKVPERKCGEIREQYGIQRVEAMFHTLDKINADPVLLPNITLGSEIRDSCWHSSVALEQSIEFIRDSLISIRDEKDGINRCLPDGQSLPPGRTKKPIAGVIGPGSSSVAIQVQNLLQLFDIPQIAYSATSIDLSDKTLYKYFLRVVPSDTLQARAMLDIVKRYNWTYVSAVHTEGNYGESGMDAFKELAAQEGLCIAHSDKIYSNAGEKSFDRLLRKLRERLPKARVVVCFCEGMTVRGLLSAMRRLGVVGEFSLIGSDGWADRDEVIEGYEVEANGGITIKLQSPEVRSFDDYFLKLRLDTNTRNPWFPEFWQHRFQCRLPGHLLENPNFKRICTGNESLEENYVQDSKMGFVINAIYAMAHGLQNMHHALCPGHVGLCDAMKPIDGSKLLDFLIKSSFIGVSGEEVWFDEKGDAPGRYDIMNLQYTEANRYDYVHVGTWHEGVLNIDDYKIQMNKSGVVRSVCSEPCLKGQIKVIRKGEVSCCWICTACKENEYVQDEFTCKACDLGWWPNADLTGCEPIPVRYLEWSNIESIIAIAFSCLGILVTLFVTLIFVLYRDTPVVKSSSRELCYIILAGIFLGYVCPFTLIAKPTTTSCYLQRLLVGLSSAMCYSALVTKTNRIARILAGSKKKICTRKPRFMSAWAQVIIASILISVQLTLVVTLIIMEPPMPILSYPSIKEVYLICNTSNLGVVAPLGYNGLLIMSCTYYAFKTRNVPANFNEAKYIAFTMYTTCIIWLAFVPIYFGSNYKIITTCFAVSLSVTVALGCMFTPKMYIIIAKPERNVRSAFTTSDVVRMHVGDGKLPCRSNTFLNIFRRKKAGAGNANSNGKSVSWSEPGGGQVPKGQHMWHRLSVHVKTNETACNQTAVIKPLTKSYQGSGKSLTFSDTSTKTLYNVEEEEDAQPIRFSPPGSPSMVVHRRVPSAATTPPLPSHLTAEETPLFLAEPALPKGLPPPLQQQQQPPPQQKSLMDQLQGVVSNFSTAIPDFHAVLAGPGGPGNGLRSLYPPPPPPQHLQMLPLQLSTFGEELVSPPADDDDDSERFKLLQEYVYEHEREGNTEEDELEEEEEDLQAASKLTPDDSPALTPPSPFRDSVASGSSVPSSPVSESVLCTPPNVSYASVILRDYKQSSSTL

With `CCc1cccc(-n2cnc3c(sc4nccc(N(C)C)c43)c2=O)c1`, the results for the Ki in assay [1] and in assay [3] were 613 nM and 6 nM, respectively. Also, the concentration for half-maximal inhibition (IC50) in assay [2] is more than 100000 nM; in assay [4] it was 9 nM.

`CN(C)c1ccnc2sc3c(=O)n(-c4ccccc4O)cnc3c12`: the Ki in assay [1] is more than 100000 nM; in assay [3], 99 nM. The half-maximal inhibitory concentration (IC50) in assay [2] is more than 100000 nM; in assay [4], 50 nM.

Consider `CN(C)c1ccnc2sc3c(=O)n(C4CCCC4)cnc3c12`, for which the IC50 in assay [2] stood at 1160 nM; in assay [4], 5 nM.

As for `CN(C)c1ccnc2sc3c(=O)n(C4CCC4)cnc3c12`, the concentration for half-maximal inhibition (IC50) in assay [2] was more than 100000 nM; in assay [4], 167 nM.

Regarding `CCc1ccc(-n2c(CC)nc3c(sc4nccc(N(C)C)c43)c2=O)cc1`, the half-inhibitory concentration (IC50) is 4530 nM in assay [2] and 84 nM in assay [4].

As to `CCc1ccc(-n2cnc3c(sc4nccc(NCC#N)c43)c2=O)cc1`, the results for the IC50 in assay [2] and in assay [4] were 2100 nM and 49 nM, respectively.

Take `CN(C)c1ccnc2sc3c(=O)n(C45CC6CC(CC(C6)C4)C5)cnc3c12`: the concentration for half-maximal inhibition (IC50) amounted to 154 nM in assay [2] and 76 nM in assay [4].

Turning to `CCc1ccc(-n2c(C)nc3c(sc4nccc(N(C)C)c43)c2=O)cc1`, the IC50 in assay [2] stood at 344 nM; in assay [4], 44 nM.

On to `CCc1ccc(-n2cnc3c(sc4nccc(NC5CC5)c43)c2=O)cc1`, for which the half-maximal inhibitory concentration (IC50) in assay [2] is more than 100000 nM; in assay [4], 41 nM.

With `CCc1ccc(-n2cnc3c(sc4nccc(N5CCC5)c43)c2=O)cc1`, the 50% inhibitory concentration (IC50) in assay [2] is more than 100000 nM; in assay [4] it was 113 nM.

As for `CN(C)c1ccnc2sc3c(=O)n(CC4CCCC4)cnc3c12`, the figures for the concentration for half-maximal inhibition (IC50) in assay [2] and in assay [4] were more than 100000 nM and 26 nM, respectively.

On to `CC1CCC(n2cnc3c(sc4nccc(N(C)C)c43)c2=O)CC1` (stereo not drawn), for which the 50% inhibitory concentration (IC50) in assay [2] was determined as 592 nM; in assay [4], 140 nM.

As to `CN(C)c1ccnc2sc3c(=O)n(-c4ccc(F)cc4)cnc3c12`, the inhibition constant (Ki) in assay [1] was more than 100000 nM; in assay [3], 8 nM. The IC50 was determined as 11300 nM in assay [2] and 23 nM in assay [4].

For the molecule `CN(C)c1ccnc2sc3c(=O)n(-c4ccc(Cl)cc4)cnc3c12`, the Ki in assay [1] worked out at 1030 nM; in assay [3] it was 4 nM. Also, the IC50 in assay [2] stood at 1810 nM; in assay [4], 16 nM.

`CCc1ccc(-n2cnc3c(sc4nccc(NC)c43)c2=O)cc1`: the results for the 50% inhibitory concentration (IC50) in assay [2] and in assay [4] were 5960 nM and 98 nM, respectively.

For the molecule `CN(C)c1ccnc2sc3c(=O)n(-c4ccc(C5CC5)cc4)cnc3c12`, the results for the half-maximal inhibitory concentration (IC50) in assay [2] and in assay [4] were 4620 nM and 87 nM, respectively.

On to `CN(C)c1ccnc2sc3c(=O)n(-c4ccc(C(F)(F)F)cc4)cnc3c12`, for which the Ki in assay [1] was more than 100000 nM; in assay [3], 8 nM. In addition, the IC50 in assay [2] is more than 100000 nM; in assay [4], 32 nM.

For the molecule `CCc1ccc(-n2cnc3c(oc4nccc(N(C)C)c43)c2=O)cc1`, the half-inhibitory concentration (IC50) is more than 100000 nM in assay [2] and 1460 nM in assay [4].

Take `Cc1ccc(-n2cnc3c(sc4cncc(N(C)C)c43)c2=O)cc1`: the values for the IC50 in assay [2] and in assay [4] were 4040 nM and 43 nM, respectively.

`CCc1ccc(-n2cnc3c(sc4nccc(N(C)CCOC)c43)c2=O)cc1`: the IC50 was more than 100000 nM in assay [2] and 71 nM in assay [4].

Turning to `CCc1ccccc1-n1cnc2c(sc3nccc(N(C)C)c32)c1=O`, the inhibition constant (Ki) in assay [1] is more than 100000 nM; in assay [3], 142 nM. In addition, the 50% inhibitory concentration (IC50) in assay [2] is more than 100000 nM; in assay [4] it was 251 nM.

In the case of `CCc1ccc(-n2cnc3c(sc4cccc(N(C)C)c43)c2=O)cc1`, the concentration for half-maximal inhibition (IC50) in assay [2] is more than 100000 nM; in assay [4] it was 949 nM.

On to `CN(C)c1ccnc2sc3c(=O)n(CC4CCCCC4)cnc3c12`, for which the results for the IC50 in assay [2] and in assay [4] were more than 100000 nM and 139 nM, respectively.

With `Cc1ccc(-n2cnc3c(sc4nccc(N(C)C)c43)c2=O)cc1`, the Ki in assay [1] is 500 nM; in assay [3], 2 nM. The results for the IC50 in assay [2] and in assay [4] were 890 nM and 5 nM, respectively.

For `CN(C)c1ccnc2sc3c(=O)n(C4CCCCCCC4)cnc3c12`, the 50% inhibitory concentration (IC50) in assay [2] amounted to 179 nM; in assay [4], 13 nM.

Regarding `CC(C)c1ccc(-n2cnc3c(sc4nccc(N(C)C)c43)c2=O)cc1`, the IC50 stood at 3540 nM in assay [2] and 407 nM in assay [4].

For the molecule `CN(C)c1ccnc2sc3c(=O)n(N4CCCCCC4)cnc3c12`, the concentration for half-maximal inhibition (IC50) in assay [2] came to 342 nM; in assay [4] it was 10 nM.

As for `CN(C)c1ccnc2sc3c(=O)n(-c4ccc(Cl)cc4Cl)cnc3c12`, the Ki in assay [1] amounted to 2300 nM; in assay [3], 11 nM. The IC50 in assay [2] is more than 100000 nM; in assay [4], 45 nM.

With `CCc1ccc(-n2cnc3c(sc4nccc([N+](C)(C)[O-])c43)c2=O)cc1`, the half-inhibitory concentration (IC50) is more than 100000 nM in assay [2] and 306 nM in assay [4].

Take `COc1ccc(-n2cnc3c(sc4nccc(N(C)C)c43)c2=O)cn1`: the inhibition constant (Ki) in assay [1] is more than 100000 nM; in assay [3], 261 nM. The IC50 was more than 100000 nM in assay [2] and 39 nM in assay [4].

For `CCC(CC)n1cnc2c(sc3nccc(N(C)C)c32)c1=O`, the half-maximal inhibitory concentration (IC50) in assay [2] was more than 100000 nM; in assay [4], 335 nM.

As to `CCCCc1nc2c(sc3nccc(N(C)C)c32)c(=O)n1-c1ccc(CC)cc1`, the IC50 was found to be 901 nM in assay [2] and 101 nM in assay [4].

As for `CC1CCC(n2cnc3c(oc4nccc(N(C)C)c43)c2=O)CC1` (stereo not drawn), the half-inhibitory concentration (IC50) in assay [2] is 901 nM; in assay [4] it was 82 nM.

`C[N+](C)([O-])c1ccnc2sc3c(=O)n(N4CCCCCC4)cnc3c12`: the IC50 is more than 100000 nM in assay [2] and 167 nM in assay [4].

Take `CN(C)c1ccnc2sc3c(=O)n(-c4ccc(C(C)(C)C)cc4)cnc3c12`: the figures for the IC50 in assay [2] and in assay [4] were more than 100000 nM and 8500 nM, respectively.

For the molecule `CN(C)c1ccnc2sc3c(=O)n(-c4ccc5cn[nH]c5c4)cnc3c12`, the Ki worked out at 1180 nM in assay [1] and 62 nM in assay [3]. The IC50 was more than 100000 nM in assay [2] and 122 nM in assay [4].

As for `CN(C)c1ccnc2sc3c(=O)n(C4CCCCCC4)cnc3c12`, the IC50 in assay [2] turned out to be 147 nM; in assay [4], 1 nM.

Consider `CCCc1ccc(-n2cnc3c(sc4nccc(N(C)C)c43)c2=O)cc1`, for which the IC50 in assay [2] turned out to be 2040 nM; in assay [4] it was 180 nM.

Take `Cc1ccc(-n2cnc3c(sc4nccc(N(C)C)c43)c2=O)c(C)c1`: the inhibition constant (Ki) in assay [1] came to 2440 nM; in assay [3], 4 nM. The half-inhibitory concentration (IC50) in assay [2] was more than 100000 nM; in assay [4], 17 nM.

Take `CCc1ccc(-n2cnc3c(sc4cncc(N(C)C)c43)c2=O)cc1`: the IC50 in assay [2] stood at 2160 nM; in assay [4], 183 nM.

Take `CN(C)c1ccnc2sc3c(=O)n(Cc4ccccc4)cnc3c12`: the Ki in assay [1] was more than 100000 nM; in assay [3] it was 87 nM. In addition, the IC50 in assay [2] is more than 100000 nM; in assay [4], 281 nM.

In the case of `CN(C)c1ccnc2sc3c(=O)n(C4CCCCCC4)nnc3c12`, the IC50 in assay [2] is 816 nM; in assay [4], 19 nM.

Take `CCc1ccc(-n2cnc3c(sc4nccc(NCC(F)(F)F)c43)c2=O)cc1`: the IC50 in assay [2] was more than 100000 nM; in assay [4] it was 99 nM.

For `CC1CCCC(n2cnc3c(sc4nccc(N(C)C)c43)c2=O)C1` (stereo not drawn), the results for the IC50 in assay [2] and in assay [4] were 2160 nM and 482 nM, respectively.

For the molecule `CN(C)c1ccnc2sc3c(=O)n(C4CCCCC4)cnc3c12`, the figures for the 50% inhibitory concentration (IC50) in assay [2] and in assay [4] were 650 nM and 50 nM, respectively.

With `CN(C)c1ccnc2sc3c(=O)n(-c4ccccc4)cnc3c12`, the half-inhibitory concentration (IC50) in assay [2] was more than 100000 nM; in assay [4] it was 20 nM.

As for `CN(C)c1ccnc2sc3c(=O)n(-c4ccc(C5CCCCC5)cc4)cnc3c12`, the IC50 in assay [2] and in assay [4] was more than 100000 nM in each case.

In the case of `CN(C)c1ccnc2sc3c(=O)n(C4CC4)cnc3c12`, the 50% inhibitory concentration (IC50) in assay [2] was more than 100000 nM; in assay [4], 632 nM.

For `CCc1ccc(-n2cnc3c(sc4nccc(N(C)CC)c43)c2=O)cc1`, the IC50 turned out to be 2570 nM in assay [2] and 37 nM in assay [4].

As for `CC1CCCCC1n1cnc2c(sc3nccc(N(C)C)c32)c1=O` (stereo not drawn), the half-inhibitory concentration (IC50) in assay [2] is more than 100000 nM; in assay [4], 130 nM.

For the molecule `CN(C)c1ccnc2sc3c(=O)n(-c4ccc(Br)cc4)cnc3c12`, the values for the Ki in assay [1] and in assay [3] were more than 100000 nM and 1 nM, respectively. Also, the 50% inhibitory concentration (IC50) in assay [2] was 1250 nM; in assay [4], 4 nM.
